# High-throughput results from PubChem.
# Avidin bead fluor – compound fluoresces at 488/530 nm on avidin beads. fluorescence (KMESF) at 10 µM. hit rate 0.38% among 220,000. compound fluorescence 488/530 nm, flow cytometry; stronger effect = higher value; in the data active = fluorescence above about 47
# Arr AP2 block – blocks beta-arrestin peptide binding to AP2 adaptin; inhibition, % at 10 µM; FITC-arrestin peptide / GST-AP2 beads, flow cytometry; AP2 beta2 appendage carries R879A mutation; hit rate 0.31% among 340,000; AID 504490;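 active = inhibition above a set limit, near 3 SD of compounds lacking own fluorescence, cut at about 54% in these data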;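 also: plate controls were DMSO wells for no effect and 5 µM unlabelled arrestin peptide for full effect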
#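 Material – GST-tagged AP2 beta2-adaptin appendage (R879A) on 4 µm glutathione beads · Probe or stimulus – fluorescein-tagged arrestin peptide at 50 nM final · Timing – 12 min plus 1 h, RT · Detection – bead flow cytometry, FITC channel · Read-out basis – inhibition as reduced fluorescein signal on beads, percent · Medium – PBS plus Tween 20 (0.05%) and BSA (0.1%)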
# DSG3 Ab inh – inhibitors of pemphigus antibody binding to human desmoglein-3; binding (percent of control), % at 10 µM; AID 588358; DSG3-coupled beads, scFv-anti-DSG3-GFP binding, flow cytometry; stronger effect = lower value; P32926; hit rate 0.48% among 310,000;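 active = binding more than 3 SD below its plate's average and above zero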
# GSH fluor – GSH bead compound fluorescence profile | fluorescence (KMESF) at 10 µM | GSH beads flow cytometry, compound fluorescence 488/530 nm; stronger effect = higher value | hit rate 0.25% among 190,000; in the data active = fluorescence above about 89;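 also: glutathione beads carrying GST-tagged Bcl family fusion proteins plus one bare bead set; values are compound well signal with DMSO vehicle wells as background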
# Arr-AP2 CP1 – inhibitors of human beta-arrestin and AP2 interaction; AID 504908; GST-AP2 beads, FITC arrestin peptide binding, flow cytometry; GST-fused beta2-adaptin appendage, R879A mutant; hit rate 2% among 1,300; shares compounds with Arr AP2 block; inhibition, % at 10 µM;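 active = inhibition above a set limit, roughly 3 SD of non-fluorescent compound noise, cut at about 38% in these data; inactive = inhibition at or below that limit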;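 also: loss of bead fluorescence from 50 nM FITC arrestin peptide bound to appendage; 0% = negative control wells and 100% = excess unlabelled arrestin peptide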
# GST GSH counter – GST-GSH bead binding interference, counter-screen. shares compounds with Arr AP2 block. GST-fluorescein binding to GSH beads, fluorescence. inhibition, % at 10 µM. hit rate 2% among 1,300. AID 588338;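 active = inhibition above 50%, about 3 SD of the inhibition seen with non-fluorescent compounds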;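 also: fluorescein maleimide labelled GST captured on 4 micron glutathione beads; higher means more loss of bead fluorescence from quenching or blocked binding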
# * hit, by the source's call; ? = inconclusive; . = no result shown. Hits are enriched below; roughly 1.1% of the tested compounds scored in any of these assays.
SMILES,Avidin bead fluor,Arr AP2 block,DSG3 Ab inh,GSH fluor,Arr-AP2 CP1,GST GSH counter
Cc1cc(-c2nnc(SCC(=O)Nc3ccccc3C)n2N)n[nH]1,.,-9.2,100.0,.,.,.
CN(C)c1ccc(S(=O)(=O)N2CCCCC2)cc1NC(=O)CN1C(=O)NC2(CCCC2)C1=O,.,54.4*,104.9,.,0.6,-8.7
Cn1c(N)c(C(=O)COC(=O)c2ccc(F)cc2Cl)c(=O)n(C)c1=O,.,-12.3,98.0,.,10.8,7.2
Cc1ccc(NS(=O)(=O)c2ccc3c(c2)OCCCO3)cc1S(=O)(=O)N1CCOCC1,.,58.4*,99.7,.,1.4,-1.0
COc1ccc(CNC(=O)[C@@H]2CC=C[C@@H]3CCN(Cc4ccc(Cl)c(Cl)c4)C(=O)[C@@H]32)cc1,.,-2.9,105.7,.,.,.
CSc1ccc(NC(=O)NCc2cccnc2)cc1,.,20.0,98.7,.,.,.
Oc1cccc(-n2nnnc2SCc2ccccc2F)c1,.,6.7,100.4,.,.,.
O=C(CN1C(=O)CS/C1=C\c1nc(-c2ccc(Cl)cc2)cs1)Nc1cccnc1Cl,17,60.8*,95.3,9,8.7,1.8
COc1ccc(S(=O)(=O)Nc2ccccc2SC)cc1C,12,5.6,100.3,24,.,.
COCC(C)n1c(SCC(=O)NC(=O)Nc2ccc3c(c2)OCCO3)nc2ccccc2c1=O (stereo not given),10,55.5*,101.3,12,8.2,-11.2
CN(C)c1ccc(S(=O)(=O)N2CCCCC2)cc1NC(=O)CN1C(=O)NC(C)(c2ccccc2)C1=O (stereo not given),.,0.0,120.1,.,.,.
COc1cccc(NC(=O)CC(C)=O)c1,0,56.9*,93.4,4,-5.2,-10.3
CCCCn1c(N)c(N(CCOC)C(=O)c2ccc(-c3cccc(C(F)(F)F)c3)o2)c(=O)[nH]c1=O,.,-2.1,98.3,.,.,.
CC(=O)NNS(=O)(=O)c1ccccc1[N+](=O)[O-],16,3.0,.,9,.,.
Cc1ccc(S(=O)(=O)NC(=O)COc2cc(C)ccc2C(C)C)cc1,.,0.2,85.7,.,.,.
CCN(C(=O)CSc1nc2ccccc2[nH]1)C1CCS(=O)(=O)C1 (stereo not given),.,54.4*,?,.,-5.8,-6.5
Cc1cccc(N2CCN(C(=O)c3c(Cl)cnn3C)CC2)c1C,.,6.6,95.2,.,.,.
Cc1onc(-c2c(Cl)cccc2Cl)c1-c1nc2cc(Cl)ccc2c(=O)o1,3,10.5,97.1,.,.,.
CCC(=O)Nc1ccc(-c2ccc(N3CCC(C)CC3)nn2)cc1,.,-7.0,106.5,.,.,.
CC(CNS(=O)(=O)c1ccccc1)Sc1nncn1C (stereo not given),4,-4.8,97.2,.,.,.
CCCS(=O)(=O)c1nc(S(=O)(=O)c2ccc(C)cc2)c(N2CCC(C(N)=O)CC2)s1,.,61.0*,.,.,-3.8,-6.2
O=C1C(Cl)=C(N2CCCCC2)C(=O)C(Cl)=C1c1cnc(N2CCCCC2)s1,1,98.1*,84.5,3,67.6*,18.2
COc1ccc(-c2nn(-c3ccccc3)cc2C(=O)N(C)C)cc1,.,59.8*,99.4,.,-8.3,-7.2
CC1CCN(CCc2nc3cc(NC(=O)C(C)C)ccc3n2C)CC1,.,-9.7,100.0,.,.,.
COc1cc(OC)cc(-c2c(-c3ccc(F)cc3)c3cc(-c4cccc5[nH]ccc45)ccc3n2C)c1,.,30.4,94.3,.,.,.
SMILES,Avidin bead fluor,Arr AP2 block,DSG3 Ab inh,GSH fluor,Arr-AP2 CP1,GST GSH counter
O=C(O)CSc1nc2sc3c(c2c(=O)n1-c1ccccc1)CCC3,7,5.0,95.4,.,.,.
O=C(CN1c2ccccc2S(=O)(=O)c2ccccc21)NCc1ccc(F)cc1,.,-31.2,113.3,.,.,.
CC(C)c1ccc(C(=O)OCC(=O)c2c(N)n(C)c(=O)n(C)c2=O)cc1,.,20.2,96.1,.,18.1,2.9
O=C(O)[C@H]1CC=C[C@H]2CCN(Cc3ccc(Cl)c(Cl)c3)C(=O)[C@@H]12,.,67.0*,102.8,.,-4.3,0.7
COc1ccccc1C(O)P(=O)(OC1CCCCC1)OC1CCCCC1 (stereo not given),3,54.7*,.,.,-8.7,-3.9
CC(C)(C)NC(=O)COC(=O)c1ccccc1OCC(=O)Nc1ccc(Br)cc1,21,103.3*,96.1,14,-8.6,-3.4
CC(C)Cc1n[nH]c(=O)c2c1nnn2Cc1ccccc1F,.,7.2,93.4,.,.,.
CCOC(=O)c1c(C)[nH]c(C(=O)Cn2nnc(-c3ccccc3Cl)n2)c1C,37,0.6,104.5,13,.,.
CO/N=C/C(c1ncc(C(F)(F)F)cc1Cl)S(=O)(=O)c1ccccc1 (stereo not given),.,10.2,119.3,.,.,.
COc1ccc(-c2nn(-c3ccccc3)cc2C(=O)O)cc1,4,-5.7,96.6,26,.,.
COc1cc(C(=O)OCC(=O)c2c(N)n(C)c(=O)n(C)c2=O)ccc1OCCC(C)C,23,54.9*,96.2,7,6.3,-3.8
O=C(OC1CCOC1=O)c1cccc(S(=O)(=O)Nc2cccc(Cl)c2)c1 (stereo not given),14,62.7*,124.3,10,-10.1,-4.2
COc1ccc(-c2cc(Cl)cc3c(=O)c4ccccc4n(C)c23)cc1F,.,7.2,92.7,.,.,.
CCN1CCN(C(=O)NC2CCCCC2)CC1,.,26.0,102.6,.,.,.
O=C(c1ccc(S(=O)(=O)NCc2ccco2)cc1)N1CCN(c2ccc(F)cc2)CC1,.,58.9*,98.7,.,4.6,-10.0
CC1C(c2ccccc2)=[N+]([O-])C2(CCCCC2)N1O (stereo not given),7,73.6*,93.7,19,-8.6,-5.6
O=C(Cc1c(F)cccc1Cl)N/N=C/c1cccs1,.,-2.5,100.7,.,.,.
NNC(=O)C1SCCN1S(=O)(=O)c1ccc(Cl)cc1 (stereo not given),.,29.8,103.6,.,.,.
CNC(=O)C1(c2ccccc2)CCCCC1,.,.,99.0,.,.,.
CC12CCC(C(=NO)C1=O)C2(C)C (stereo not given),.,3.3,86.2,.,.,.
COc1cccc(C2=CC(=O)CC(C)(C)C2=O)c1,.,.,101.6,.,.,.
CCCS(=O)(=O)c1nc(S(=O)(=O)c2ccc(C)cc2)c(N2CCC(O)CC2)s1,.,-12.8,98.2,.,.,.
CC(=O)Nc1cccc(C(=O)OC2CCOC2=O)c1 (stereo not given),.,-1.3,.,.,.,.
C[C@@H](C(=O)Nc1ccc2c(c1)OCO2)n1c(=O)[nH]c2ccccc2c1=O,.,4.1,98.5,.,-2.7,-4.2
COc1ccc(N2CCN(C(CNS(=O)(=O)c3cc(F)ccc3F)c3cccnc3)CC2)cc1 (stereo not given),9,84.2*,101.9,33,16.4,-11.4
CC(O)[C@H]1CNCCN1CCc1cccc(F)c1 (stereo not given in full),.,4.3,98.9,.,.,.
O=C(NC1CCCCC1)N1CCN(CCc2ccccc2)CC1,13,54.2*,100.5,33,-1.5,-1.6
Cc1ccc(S(=O)(=O)N2CCN(C(=O)CN3CCOCC3)C2c2ccccc2)cc1 (stereo not given),23,6.5,106.4,10,.,.
O=C(CNS(=O)(=O)c1ccccc1)OCC(=O)c1c[nH]c2ccccc12,.,75.7*,?,.,8.6,-5.7
